Source: ChEMBL document CHEMBL3399995, “Synthesis and biological evaluation of benzimidazole acridine derivatives as potential DNA-binding and apoptosis-inducing agents” (Bioorg Med Chem, 2015)
pIC50: −log10 of the molar value. Values belong to the molecule of their own block, whether it stands above or below them. The source made the active and inactive calls. The calls are words filed in the database; no cut-off is given here.

Tests used:
HepG2 = assay: Antiproliferative activity against human HepG2 cells after 48 hrs by MTT assay; assay type: functional, cell-based; details: HepG2, 48 h
Method in brief: (§1)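 Cells were grown at 37 °C in 5% CO₂ with 10% FBS, penicillin and streptomycin. Media were IMDM for K562; DMEM for HepG-2, A-375, U-118 MG and A172; RPMI 1640 for CNE-2 and HeLa; MEM-EBSS for U251. MTT (5 mg/mL) was added for 4 h at 37 °C, formazan dissolved in DMSO, and A490 read. IC50 is the concentration giving 50% growth inhibition.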

K562 [1] = assay: Antiproliferative activity against human K562 cells after 48 hrs by MTT assay; assay type: functional, cell-based; details: K562, 48 h; method in brief: as §1
[2] = target: T1, DNA topoisomerase 1 (Homo sapiens) (UniProt P11387); assay: Inhibition of recombinant human DNA topoisomerase 1 assessed as relaxation of plasmid DNA pBR322 at 50 uM by agarose gel electrophoresis
T1 sequence (whole entry): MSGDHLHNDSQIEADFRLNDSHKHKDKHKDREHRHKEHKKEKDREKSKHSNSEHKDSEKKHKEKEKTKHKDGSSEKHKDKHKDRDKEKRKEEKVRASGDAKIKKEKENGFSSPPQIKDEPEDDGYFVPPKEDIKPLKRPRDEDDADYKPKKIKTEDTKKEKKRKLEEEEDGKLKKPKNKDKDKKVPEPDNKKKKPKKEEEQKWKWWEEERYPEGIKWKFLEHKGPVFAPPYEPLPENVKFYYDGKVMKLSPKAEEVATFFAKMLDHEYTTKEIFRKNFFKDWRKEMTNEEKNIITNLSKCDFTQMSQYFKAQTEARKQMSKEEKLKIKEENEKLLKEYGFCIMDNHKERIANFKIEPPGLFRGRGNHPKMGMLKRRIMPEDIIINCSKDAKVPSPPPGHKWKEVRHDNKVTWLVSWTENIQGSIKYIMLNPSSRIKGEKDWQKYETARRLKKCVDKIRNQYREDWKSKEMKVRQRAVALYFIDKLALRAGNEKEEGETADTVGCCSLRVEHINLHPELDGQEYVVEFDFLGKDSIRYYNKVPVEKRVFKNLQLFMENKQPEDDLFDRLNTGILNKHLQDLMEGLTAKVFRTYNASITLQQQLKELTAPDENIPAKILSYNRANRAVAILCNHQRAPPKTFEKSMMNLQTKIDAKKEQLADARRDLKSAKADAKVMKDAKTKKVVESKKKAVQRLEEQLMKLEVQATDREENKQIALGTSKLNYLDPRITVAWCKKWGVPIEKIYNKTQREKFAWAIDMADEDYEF
Method in brief: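 pBR322 (100 ng) was incubated with 1.0 unit recombinant human topoisomerase I and compound (50 μM) at 37 °C for 30 min. Relaxation buffer was 35 mM Tris-HCl pH 8.0, 5 mM MgCl2, 72 mM KCl, 0.01% BSA, 2 mM spermidine, 5 mM DTT. Products were resolved on 1% agarose in TAE at 100 V for 25 min and stained with ethidium bromide.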

K562 [3] = assay: Induction of apoptosis in human K562 cells assessed as activation of caspase 7 at 10 uM after 48 hrs by Western blot analysis; assay type: functional, cell-based
Method in brief: (§2)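 K562 cells in 6 cm dishes were exposed to 1, 5 or 10 μM for 48 h, then lysed at 0 °C for 0.5 h and spun at 20,000 g for 10 min. Protein was measured by BCA. Lysates were run on 12% SDS-PAGE and transferred to PVDF. Membranes were blocked in 5% milk for 1 h, then given primary antibody overnight at 4 °C.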

K562 [4] = assay: Induction of apoptosis in human K562 cells assessed as activation of caspase 9 at 10 uM after 48 hrs by Western blot analysis; assay type: functional, cell-based; method in brief: as §2
Calf thymus DNA [5] = assay: Binding affinity to calf thymus DNA after 3 mins by UV-vis absorption spectra analysis; assay type: nucleic-acid assay, Bos taurus
Method in brief: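 ct DNA titration of the compound (40 μM) in 10 mM Tris-HCl, 10 mM NaCl, pH 7.0, at [DNA]/[compound] 0–1.0, in a 1.0 cm quartz cell. Samples sat 3 min before UV-vis spectra were recorded. Kb was taken as the slope-to-intercept ratio of [DNA]/(εa−εf) plotted against [DNA].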

K562 [6] = assay: Induction of apoptosis in human K562 cells assessed as early apoptotic cells at 10 uM by annexin V-FITC/propidium iodide staining-based flow cytometry (reference value: 0.709%)
K562 [7] = assay: Induction of apoptosis in human K562 cells assessed as loss of mitochondrial membrane potential at 10 uM using JC-1 staining by fluorescence assay; assay type: functional, cell-based
Method in brief: (§3)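 Mitochondrial membrane potential in treated K562 cells (0, 2.5, 10 μM) was measured with a JC-1 kit. Red fluorescence marks high potential and green marks low. CCCP at 10 μM served as positive control.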

K562 [8] = assay: Induction of apoptosis in human K562 cells assessed as PARP cleavage at 10 uM after 48 hrs by Western blot analysis; assay type: functional, cell-based; method in brief: as §2
K562 [9] = assay: Induction of apoptosis in human K562 cells assessed as early apoptotic cells at 2.5 uM by annexin V-FITC/propidium iodide staining-based flow cytometry (reference value: 0.709%)
K562 [10] = assay: Induction of apoptosis in human K562 cells assessed as apoptotic cells at 10 uM by annexin V-FITC/propidium iodide staining-based flow cytometry (reference value: 0.162%)
K562 [11] = assay: Induction of apoptosis in human K562 cells assessed as loss of mitochondrial membrane potential at 2.5 uM using JC-1 staining by fluorescence assay; assay type: functional, cell-based; method in brief: as §3
[12] = Antiproliferative activity against human A172 cells after 48 hrs by MTT assay; assay type: functional, cell-based; details: A 172, 48 h; method in brief: as §1
K562 [13] = assay: Induction of apoptosis in human K562 cells assessed as late apoptotic or necrotic cells at 2.5 uM by annexin V-FITC/propidium iodide staining-based flow cytometry (reference value: 0.162%)
K562 [14] = assay: Induction of apoptosis in human K562 cells assessed as viable cells at 10 uM by annexin V-FITC/propidium iodide staining-based flow cytometry (reference value: 98.9%); assay type: functional; details: read-out: Activity
HeLa = assay: Antiproliferative activity against human HeLa cells after 48 hrs by MTT assay; assay type: functional, cell-based; method in brief: as §1
K562 [15] = assay: Induction of apoptosis in human K562 cells assessed as downregulation of Bcl-xL protein expression at 10 uM after 48 hrs by Western blot analysis; assay type: functional, cell-based; method in brief: as §2
K562 [16] = assay: Induction of apoptosis in human K562 cells assessed as activation of caspase 3 at 10 uM after 48 hrs by Western blot analysis; assay type: functional, cell-based; method in brief: as §2
Calf thymus DNA [17] = assay: Binding affinity to calf thymus DNA after 3 mins by fluorescence absorption spectroscopy; assay type: nucleic-acid assay; details: Bos taurus
Method in brief: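 Fluorescence titration of the compound (3.75 μM final) in 10 mM Tris-HCl, 10 mM NaCl, pH 7.0, with ct DNA at 0, 1, 2, 3, 4 and 5 μM final. Samples sat 3 min before emission spectra were recorded. The binding constant came from the Stern-Volmer fit F0/F = 1 + K[Q], with [Q] the DNA concentration.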

U-251 = assay: Antiproliferative activity against human U251 cells after 48 hrs by MTT assay; assay type: functional, cell-based; details: U-251, 48 h; method in brief: as §1
[18] = Antiproliferative activity against human U118MG cells after 48 hrs by MTT assay; assay type: functional, cell-based; details: U-118-MG; method in brief: as §1
A-375 = assay: Antiproliferative activity against human A375 cells after 48 hrs by MTT assay; assay type: functional, cell-based; details: A-375, 48 h; method in brief: as §1
K562 [19] = assay: Induction of apoptosis in human K562 cells assessed as necrotic cells at 10 uM by annexin V-FITC/propidium iodide staining-based flow cytometry (reference value: 0.203%); assay type: functional
K562 [20] = assay: Induction of apoptosis in human K562 cells assessed as necrotic cells at 2.5 uM by annexin V-FITC/propidium iodide staining-based flow cytometry (reference value: 0.203%); assay type: functional
[21] = Antiproliferative activity against human CNE2 cells after 48 hrs by MTT assay; assay type: functional, cell-based; details: CNE-2, 48 h; method in brief: as §1
K562 [22] = assay: Induction of apoptosis in human K562 cells assessed as viable cells at 2.5 uM by annexin V-FITC/propidium iodide staining-based flow cytometry (reference value: 98.9%); assay type: functional; details: read-out: Activity

Compound: c1ccc2[nH]c(Nc3c4ccccc4nc4ccccc34)nc2c1
pIC50 (HepG2): 5.40 | pIC50 (K562 [1]): < 4.30 | inhibition [2]: Active

Compound: Fc1cc2nc3ccccc3c(NCc3nc4ccccc4[nH]3)c2cc1F
pIC50 (HepG2): 4.59 | pIC50 (K562 [1]): 4.76 | inhibition [2]: Active

Compound: COc1ccc2nc3ccccc3c(Nc3nc4ccccc4[nH]3)c2c1
pIC50 (HepG2): 5.34 | pIC50 (K562 [1]): 5.06 | inhibition [2]: Active

Compound: Cc1cccc2c(NCc3nc4ccccc4[nH]3)c3ccccc3nc12
pIC50 (HepG2): < 4.30 | pIC50 (K562 [1]): 4.37 | inhibition [2]: Active

Compound: c1ccc2[nH]c(Sc3c4ccccc4nc4ccccc34)nc2c1
pIC50 (HepG2): < 4.30 | pIC50 (K562 [1]): 4.85 | inhibition [2]: Active

Compound: CCCCc1ccc2nc3ccccc3c(NCc3nc4ccccc4[nH]3)c2c1
Activity (K562 [3]): Active | pIC50 (HepG2): 5.09 | Activity (K562 [4]): Active | Kb (Calf thymus DNA [5]): 1.88 ×10⁵ /M | early apoptotic cells at 10 µM (K562 [6]): 57.3% | Activity (K562 [7]): Active | Activity (K562 [8]): Active | early apoptotic cells at 2.5 µM (K562 [9]): 14.9% | apoptotic cells at 10 µM (K562 [10]): 10.6% | Activity (K562 [11]): Active | pIC50 [12]: 5.54 | late apoptotic or necrotic cells at 2.5 µM (K562 [13]): 1.27% | viability at 10 µM (K562 [14]): 30.8% | pIC50 (HeLa): 5.56 | Activity (K562 [15]): Active | Activity (K562 [16]): Active | Activity (Calf thymus DNA [17]): Active | pIC50 (U-251): 5.62 | pIC50 [18]: 5.70 | pIC50 (A-375): 5.49 | pIC50 (K562 [1]): 5.57 | Activity (K562 [19]): 1.37% | Activity (K562 [20]): 0.55% | pIC50 [21]: 5.58 | inhibition [2]: Active | viability at 2.5 µM (K562 [22]): 83.3%

Compound: c1ccc2[nH]c(-c3ccc(Nc4c5ccccc5nc5ccccc45)cc3)nc2c1
pIC50 (HepG2): < 4.30 | pIC50 (K562 [1]): 5.55 | inhibition [2]: Active

Compound: COc1cccc2c(Nc3nc4ccccc4[nH]3)c3ccccc3nc12
pIC50 (HepG2): 5.20 | pIC50 (K562 [1]): 5.14 | inhibition [2]: Active

Compound: COc1cccc2c(NCc3nc4ccccc4[nH]3)c3ccccc3nc12
pIC50 (HepG2): 4.55 | pIC50 (K562 [1]): 5.13 | inhibition [2]: Active

The next lines start with the values.

pIC50 (HepG2): 4.41 | pIC50 (K562 [1]): 4.91 | inhibition [2]: Active
Compound: Cc1ccc2nc3ccccc3c(NCc3nc4ccccc4[nH]3)c2c1

pIC50 (HepG2): < 4.30 | pIC50 (K562 [1]): 5.12 | inhibition [2]: Active
Compound: CCc1ccc2nc3ccccc3c(NCc3nc4ccccc4[nH]3)c2c1

pIC50 (HepG2): 5.05 | pIC50 (K562 [1]): 5.33 | inhibition [2]: Active
Compound: COc1ccc2nc3ccccc3c(NCc3nc4ccccc4[nH]3)c2c1

pIC50 (HepG2): 4.81 | pIC50 (K562 [1]): 4.82 | inhibition [2]: Active
Compound: COc1ccc2c(NCc3nc4ccccc4[nH]3)c3ccccc3nc2c1

pIC50 (HepG2): 4.39 | pIC50 (K562 [1]): 4.93 | inhibition [2]: Active
Compound: Clc1ccc2nc3ccccc3c(NCc3nc4ccccc4[nH]3)c2c1

pIC50 (HepG2): 4.97 | pIC50 (K562 [1]): 4.54 | inhibition [2]: Active
Compound: Fc1ccc2c(NCc3nc4ccccc4[nH]3)c3ccccc3nc2c1

pIC50 (HepG2): 4.49 | pIC50 (K562 [1]): 4.60 | inhibition [2]: Active
Compound: Cc1ccc2c(NCc3nc4ccccc4[nH]3)c3ccccc3nc2c1

pIC50 (HepG2): < 4.30 | pIC50 (K562 [1]): 4.95 | inhibition [2]: Active
Compound: c1ccc2[nH]c(CNc3c4ccccc4nc4ccccc34)nc2c1
